The test system of data set [1] is Staphylococcus aureus. The data set can be described thus: Antimicrobial activity against methicillin-resistant Staphylococcus aureus Newman assessed as microbial growth inhibition. Format: functional.
Data set [2] deals with Staphylococcus aureus. The data set can be described thus: Antibacterial activity against methicillin/ceftriaxone/meropenem-resistant Staphylococcus aureus NRS10192 clinical isolate assessed as bacterial growth inhibition incubated for 16 to 18 hrs by CLSI based antibiotic susceptibility testing method. As to conditions: time 16-18 hrs. Format: functional. The method, boiled down:
(§1)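 Broth microdilution in cation-adjusted Mueller-Hinton broth. Compounds were tested at […], with levofloxacin as reference and medium-only controls. Plates were incubated at 37 °C for 16-18 h. MIC was the lowest concentration with no visible growth; three independent determinations, each in duplicate.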

A short description of data set [3]: Selectivity index, ratio of CC50 for African green monkey Vero cells to MIC for Staphylococcus aureus ATCC 29213. The following applies: read-out: Selectivity Index. Type of data set: toxicity, cell-based.
The test system of data set [4] is Staphylococcus aureus. Put plainly: Antibacterial activity against methicillin/ceftriaxone/meropenem/gentamycin/linezolid-resistant Staphylococcus aureus NRS10100 clinical isolate assessed as bacterial growth inhibition incubated for 16 to 18 hrs by CLSI based antibiotic susceptibility testing method. Format: functional. As to conditions: time 16-18 hrs. The method, boiled down: as §1

The subject of data set [5] is Staphylococcus aureus. The data set can be described thus: Antibacterial activity against methicillin/ceftriaxone/meropenem-resistant Staphylococcus aureus NRS10129 clinical isolate assessed as bacterial growth inhibition incubated for 16 to 18 hrs by CLSI based antibiotic susceptibility testing method. Type of data set: functional. As to conditions: time 16-18 hrs. An outline of the steps:
as §1

For data set [6], the system named is Staphylococcus aureus. Put plainly: Antibacterial activity against methicillin/ceftriaxone/meropenem/gentamycin/linezolid-resistant Staphylococcus aureus NRS10119 clinical isolate assessed as bacterial growth inhibition incubated for 16 to 18 hrs by CLSI based antibiotic susceptibility testing method. As to conditions: time 16-18 hrs. Type of data set: functional. An outline of the steps:
as §1

The subject of data set [7] is Staphylococcus aureus. The data set can be described thus: Antibacterial activity against methicillin/ceftriaxone/meropenem/vancomycin/teicoplanin-resistant Staphylococcus aureus VRS4 clinical isolate assessed as bacterial growth inhibition incubated for 16 to 18 hrs by CLSI based antibiotic susceptibility testing method. Format: functional. As to conditions: time 16-18 hrs. An outline of the steps: as §1

For data set [8], the system named is Mycobacterium tuberculosis. The data set can be described thus: Antimycobacterial activity against Mycobacterium tuberculosis H37Rv ATCC 27294 assessed as bacterial growth inhibition incubated for 7 days by resazurin dye based broth microdilution method. Type of data set: functional. The following applies: H37Rv ATCC 27294, 168 h, time 7 day. An outline of the steps:
(§2)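 Broth microdilution in Middlebrook 7H9 with 10% ADC-Tween-80 (0.2% glycerol, 0.05% Tween-80), inoculum ~10⁶ cfu/mL. Compounds came from 10 mg/mL DMSO stocks and were tested as two-fold serial dilutions at 37 °C, 7 days for M. tuberculosis H37Rv and 72 h for NTM. Growth was read visually with PrestoBlue resazurin dye; MIC was the lowest concentration preventing growth. Triplicate determinations, each in duplicate.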

The subject of a further data set is Acinetobacter baumannii. Put plainly: Antibacterial activity against Acinetobacter baumannii BAA 1605 assessed as bacterial growth inhibition incubated for 16 to 18 hrs by CLSI based antibiotic susceptibility testing method. Type of data set: functional, organism-based. As to conditions: time 16-18 hrs. An outline of the steps:
as §1

Data set [9] concerns Mycobacteroides abscessus. Put plainly: Antimycobacterial activity against Mycobacterium abscessus ATCC 19977 assessed as bacterial growth inhibition incubated for 72 hrs by resazurin dye based broth microdilution method. Format: functional, organism-based. An outline of the steps: as §2
Background: Alamar Blue is a resazurin reagent that responds to reducing activity.

The test system of data set [10] is Staphylococcus aureus. Put plainly: Antibacterial activity against methicillin/ceftriaxone/meropenem/gentamycin/vancomycin/teicoplanin-resistant Staphylococcus aureus VRS1 clinical isolate assessed as bacterial growth inhibition incubated for 16 to 18 hrs by CLSI based antibiotic susceptibility testing method. Type of data set: functional. The following applies: time 16-18 hrs. The method, boiled down: as §1

The nature of data set [11]: Cytotoxicity against African green monkey Vero cells by MTT assay. Format: toxicity, cell-based. As to conditions: chlorocebus sabaeus. An outline of the steps:
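Vero cells were seeded at ~10³ per well at 37 °C, 5% CO2. After 24 h, compounds were added at 5-100 mg/L for 72 h. […] was added for 4 h, formazan was dissolved in DMSO and read at 540 nm. CC50 was taken as the lowest concentration reducing viability by 50%; doxorubicin was the positive control; triplicate.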
On the technique in general: Formazan colour is commonly taken as a measure of viable cells.

The subject of data set [12] is Staphylococcus aureus. Put plainly: Antibacterial activity against Staphylococcus aureus ATCC 29213 assessed as bacterial growth inhibition incubated for 16 to 18 hrs by CLSI based antibiotic susceptibility testing method. As to conditions: time 16-18 hrs. Format: functional. The method, boiled down: as §1
The test system of the next data set is Pseudomonas aeruginosa. Put plainly: Antibacterial activity against Pseudomonas aeruginosa ATCC 27853 assessed as bacterial growth inhibition incubated for 16 to 18 hrs by CLSI based antibiotic susceptibility testing method. Format: functional, organism-based. As to conditions: time 16-18 hrs. The method, boiled down: as §1
Data set [13] has as its system Staphylococcus aureus. The data set can be described thus: Bactericidal activity against Staphylococcus aureus ATCC 29213 assessed as reduction in remnant bacterial cells measured for 24 hrs by time-kill assay. Format: functional, organism-based. The method, boiled down:
(§3)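 Time-kill assay: S. aureus ATCC 29213 at ~10⁶ cfu/mL in MHB, exposed to 1X and 10X MIC at 37 °C, in triplicate. Samples taken at 0, 1, 6 and 24 h were serially diluted in PBS and plated on TSA for 18-20 h at 37 °C. Surviving cfu/mL were counted against untreated controls.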

The subject of another data set is Escherichia coli. The data set can be described thus: Antibacterial activity against Escherichia coli ATCC 25922 assessed as bacterial growth inhibition incubated for 16 to 18 hrs by CLSI based antibiotic susceptibility testing method. Format: functional, organism-based. As to conditions: time 16-18 hrs. An outline of the steps:
as §1

Data set [14] relates to Staphylococcus aureus. The data set can be described thus: Antibacterial activity against methicillin/ceftriaxone/meropenem-resistant Staphylococcus aureus NRS10193 clinical isolate assessed as bacterial growth inhibition incubated for 16 to 18 hrs by CLSI based antibiotic susceptibility testing method. Type of data set: functional. As to conditions: time 16-18 hrs. The method, boiled down: as §1

Data set [15] concerns Staphylococcus aureus. The data set can be described thus: Antibacterial activity against methicillin/ceftriaxone/meropenem/vancomycin/teicoplanin-resistant Staphylococcus aureus VRS12 clinical isolate assessed as bacterial growth inhibition incubated for 16 to 18 hrs by CLSI based antibiotic susceptibility testing method. As to conditions: time 16-18 hrs. Type of data set: functional. The method, boiled down: as §1

Data set [16] deals with Staphylococcus aureus. The data set can be described thus: Antibacterial activity against methicillin/ceftriaxone-resistant Staphylococcus aureus NRS10194 clinical isolate assessed as bacterial growth inhibition incubated for 16 to 18 hrs by CLSI based antibiotic susceptibility testing method. The following applies: time 16-18 hrs. Format: functional. An outline of the steps:
as §1

The subject of data set [17] is Staphylococcus aureus. The data set can be described thus: Antibacterial activity against methicillin/ceftriaxone/meropenem-resistant Staphylococcus aureus NRS10186 clinical isolate assessed as bacterial growth inhibition incubated for 16 to 18 hrs by CLSI based antibiotic susceptibility testing method. Type of data set: functional. As to conditions: time 16-18 hrs. An outline of the steps:
as §1

Another data set deals with Mycobacteroides chelonae. The data set can be described thus: Antimycobacterial activity against Mycobacteroides chelonae ATCC 35752 assessed as bacterial growth inhibition incubated for 72 hrs by resazurin dye based broth microdilution method. Format: functional, organism-based. The method, boiled down: as §2
The test system of data set [18] is Staphylococcus aureus. The data set can be described thus: Antibacterial activity against methicillin/ceftriaxone/meropenem-resistant Staphylococcus aureus NRS10191 clinical isolate assessed as bacterial growth inhibition incubated for 16 to 18 hrs by CLSI based antibiotic susceptibility testing method. Type of data set: functional. As to conditions: time 16-18 hrs. An outline of the steps: as §1

Data set [19] has as its system Mycolicibacterium fortuitum. Put plainly: Antimycobacterial activity against Mycobacterium fortuitum ATCC 6841 assessed as bacterial growth inhibition incubated for 72 hrs by resazurin dye based broth microdilution method. Type of data set: functional, organism-based. The method, boiled down:
as §2

The test system of a further data set is Klebsiella pneumoniae. Put plainly: Antibacterial activity against Klebsiella pneumoniae BAA 1705 assessed as bacterial growth inhibition incubated for 16 to 18 hrs by CLSI based antibiotic susceptibility testing method. The following applies: time 16-18 hrs. Format: functional, organism-based. The method, boiled down: as §1
Data set [20] deals with Staphylococcus aureus. The data set can be described thus: Antibacterial activity against methicillin-sensitive Staphylococcus aureus ATCC 29213 clinical isolate assessed as bacterial growth inhibition incubated for 16 to 18 hrs by CLSI based antibiotic susceptibility testing method. Type of data set: functional. As to conditions: time 16-18 hrs. An outline of the steps: as §1

For data set [21], the system named is Staphylococcus aureus. The data set can be described thus: Antibacterial activity against methicillin/ceftriaxone/meropenem-resistant Staphylococcus aureus NRS10198 clinical isolate assessed as bacterial growth inhibition incubated for 16 to 18 hrs by CLSI based antibiotic susceptibility testing method. Type of data set: functional. As to conditions: time 16-18 hrs. The method, boiled down:
as §1

Data set [22] deals with Staphylococcus aureus. The data set can be described thus: Bactericidal activity against Staphylococcus aureus ATCC 29213 assessed as reduction in remnant bacterial cells at 10 times MIC measured for 24 hrs by time-kill assay. Format: functional. An outline of the steps:
as §3

For data set [23], the system named is Staphylococcus aureus. Put plainly: Antimicrobial activity against methicillin-resistant Staphylococcus aureus assessed as microbial growth inhibition by NCCLS based assay. Format: functional.
In data set [24] the test system is Staphylococcus aureus. Put plainly: Antimicrobial activity against Staphylococcus aureus assessed as microbial growth inhibition. Type of data set: functional.

SMILES strings stand for the structures. Values after ≈ are worked out from the molar mass of the structure shown. Active and inactive are the calls of the source. No cut-off for these calls is given here.

Regarding `S=C(Nc1ccc(Cl)cc1)n1ccc(OCc2ccccc2)n1`, the MIC (commonly the least concentration at which growth counts as inhibited) with Staphylococcus aureus [1] was 0.15 µM (≈ 0.0516 µg/mL).
On to `O=C1c2cccc3cccc(c23)C(=O)N1CCN1CCN(C(=S)NC2CCCC2)CC1`, for which the MIC with Staphylococcus aureus [2] is 0.125 µg/mL (≈ 0.286 µM); with Staphylococcus aureus [4], 0.25 µg/mL (≈ 0.573 µM); with Staphylococcus aureus [5] it was 0.25 µg/mL (≈ 0.573 µM); in the data set with Staphylococcus aureus [6], 0.125 µg/mL (≈ 0.286 µM); in the data set on Staphylococcus aureus [7] it was 0.125 µg/mL (≈ 0.286 µM); in data set [8] it was 2 µg/mL (≈ 4.58 µM). In addition, the MIC in the data set on Staphylococcus aureus [10] is 0.125 µg/mL (≈ 0.286 µM); in the data set on Staphylococcus aureus [12] it was 0.125 µg/mL (≈ 0.286 µM); in the data set on Staphylococcus aureus [14], 0.125 µg/mL (≈ 0.286 µM); with Staphylococcus aureus [15], 0.25 µg/mL (≈ 0.573 µM); with Staphylococcus aureus [16] it was 0.125 µg/mL (≈ 0.286 µM); in the data set on Staphylococcus aureus [17] it was 0.25 µg/mL (≈ 0.573 µM). Besides, the MIC with Staphylococcus aureus [18], in the data set with Staphylococcus aureus [20] and in the data set on Staphylococcus aureus [21] was 0.125 µg/mL (≈ 0.286 µM) each time. For the same compound, the selectivity ratio in data set [3] was above 160. The “growth inhibition (GI)” value (in the data set on Acinetobacter baumannii; in data set [9]; in the data set on Pseudomonas aeruginosa; with Escherichia coli; with Mycobacteroides chelonae; in [19]) was “inactive” each time. Also, the “growth inhibition (GI)” value in the data set on Klebsiella pneumoniae was “inactive”. For the same compound, the CC50 – broadly, the concentration that lowers cell viability or growth by half – in [11] was above 20 µg/mL. Further, the Activity entry is “Dose-Dependent Effect” with Staphylococcus aureus [13] and around 5 log10CFU/ml with Staphylococcus aureus [22].
For the compound `CCNc1ccc2c3c(cccc13)C(=O)N(CC(O)Cn1c([N+](=O)[O-])cnc1C)C2=O` (stereo not given), the MIC with Staphylococcus aureus [23] amounted to 40 µM (≈ 16.9 µg/mL).
For `O=C1c2cccc3cccc(c23)C(=O)N1CCN1CCN(C(=S)NC2CCCCC2)CC1`, the MIC in the data set with Staphylococcus aureus [2] stood at 0.25 µg/mL (≈ 0.555 µM); in the data set on Staphylococcus aureus [4] it was 0.25 µg/mL (≈ 0.555 µM); with Staphylococcus aureus [5], 0.25 µg/mL (≈ 0.555 µM); in the data set with Staphylococcus aureus [6] it was 0.25 µg/mL (≈ 0.555 µM); with Staphylococcus aureus [7], 0.25 µg/mL (≈ 0.555 µM); in data set [8], 4 µg/mL (≈ 8.88 µM). The MIC came to 0.25 µg/mL (≈ 0.555 µM) with Staphylococcus aureus [10]; 0.125 µg/mL (≈ 0.277 µM) in the data set on Staphylococcus aureus [12]; 0.25 µg/mL (≈ 0.555 µM) in the data set with Staphylococcus aureus [14]; 0.5 µg/mL (≈ 1.11 µM) in the data set on Staphylococcus aureus [15]; 0.25 µg/mL (≈ 0.555 µM) in the data set on Staphylococcus aureus [16]; 0.25 µg/mL (≈ 0.555 µM) in the data set with Staphylococcus aureus [17]. The MIC with Staphylococcus aureus [18], in the data set with Staphylococcus aureus [20] and in the data set with Staphylococcus aureus [21] was 0.25 µg/mL (≈ 0.555 µM) in each case. The selectivity ratio in data set [3] was above 160. The “growth inhibition (GI)” value (with Acinetobacter baumannii; in data set [9]; in the data set on Pseudomonas aeruginosa; in the data set on Escherichia coli; in the data set on Mycobacteroides chelonae; in data set [19]) was “inactive” each time. Further, the “growth inhibition (GI)” value in the data set with Klebsiella pneumoniae was “inactive”. This compound also registered a CC50 in data set [11] above 20 µg/mL. Further, the Activity result was “Dose-Dependent Effect” in the data set on Staphylococcus aureus [13] and around 5 log10CFU/ml with Staphylococcus aureus [22].
Turning to `CCCOC(=O)c1ccc2sc(NC(=S)N[C@@H]3O[C@H](COC(C)=O)[C@@H](OC(C)=O)[C@H](OC(C)=O)[C@H]3OC(C)=O)nc2c1`, the MIC in the data set with Staphylococcus aureus [24] was found to be 0.78 µg/mL (≈ 1.25 µM).
